Source: PubChem
PPC-1+TRAIL kill: compounds killing PPC-1 cancer cells with TRAIL present, primary screen, TRAIL potentiator project, ATPLite luminescence, uHTS; PPC-1 cells + TRAIL, ATPLite viability luminescence; cell killing (% activity), % at 4 µM or 5 µM; actives 0.41% (n = 220,000);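 active = cell killing above 50% in the first pass at 4 µM, then a duplicate retest at 5 µM averaging 50% or more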;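 note: plate controls were cells with TRAIL plus DMSO for no effect and medium-only wells lacking cells for full effect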
Platelet DG rel: inhibitors of platelet dense granule secretion, primary screen, cell-based, MLPCN, human platelets. human platelet-rich plasma, SFLLRN dense granule ATP release, luminescence. inhibition, %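 (compounds screened at 7.5 µM in platelet-rich plasma)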. actives 0.22% (n = 300,000);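 active = mean replicate score, as percent of positive control, at or above 50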
STAT3 inh: IL-6 driven STAT3 reporter inhibitors, primary screen, U3A cells, luciferase, luminescence, MLSCN library. actives 0.89% (n = 190,000). inhibition, % at 5.5 µM. AID 862, 2007. IL-6 STAT3-luciferase reporter; host cell line lacks STAT1;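 active = inhibition above the mean inhibition across all screened compounds plus 3 SD, cut at about 44% in these data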;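 note: 0% = DMSO only wells and 100% = 100 µM nifuroxazide control wells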
STAT1 inh: STAT1 signaling inhibitors, primary screen, cell-based, HTS, luciferase reporter. actives 0.35% (n = 200,000). inhibition, % at 5.5 µM. NIH 3T3 STAT1-luciferase reporter, IFN-gamma, luminescence. AID 920, 2007;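 active = inhibition above a set limit, the mean inhibition across all tested compounds plus 3 SD, cut at about 34% in these data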;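 note: 0% = IFN-gamma with DMSO and 100% = IFN-gamma with 300 µM nifuroxazide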
TAG inh: inhibitors of triacylglycerol accumulation, primary screen, cell-based, uHTS, fluorescence, H9c2 | H9c2 cells, Nile Red lipid (TAG) fluorescence; cells loaded with 200 µM oleic acid | actives 0.66% (n = 230,000) | inhibition, % at 12.5 µM;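 active = pattern-corrected inhibition of lipid staining of at least 50% with the nuclear-stain viability signal not falling by more than 50%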;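 note: 0% = DMSO wells and 100% = triacsin C control wells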
Lipid droplet: inhibitors of hepatocyte lipid droplet formation, primary screen, imaging, high-throughput imaging, BODIPY stain; AML12 mouse hepatocytes, oleate lipid droplets; actives 0.4% (n = 240,000); inhibition, % at 6.5 µM;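 active = lipid droplet intensity inhibited by at least 50%, with more than 500 cells counted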
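Material – AML12 mouse liver cells · Also added – oleate loading, 100 µM · Compound dosing – 6.5 µM single-point dosing · Times – overnight treatment with compound plus oleate · Measured by – fluorescence imaging, 20x objective, two fields per well · Read-out – percent inhibition of filter-corrected integrated lipid droplet intensity per well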
PPC-1 tox: cytotoxicity in PPC-1 cells, confirmation, cytotoxicity control for TRAIL apoptosis potentiator project, cell-based, ATP content luminescence. shares compounds with PPC-1+TRAIL kill. PPC-1 viability, ATPlite luminescence, overnight. cytotoxicity, % at 5 µM. actives 50% (n = 1,200). AID 1447, 2008;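 active = reconfirmed compounds whose average cytotoxicity reaches 50% or more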;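 note: 0% = DMSO-treated cells and 100% = wells holding medium but no cells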
An asterisk follows results filed as active. Shown are actives, neighbours in structure and some others; about 1.5% of the full set was active somewhere.

For CCCNC(=O)C1(C)CCN(Cc2ccc(-c3ccccc3)o2)C1 (stereo unspecified) the results were TAG inh 11.
Screening Clc1ccc(/C=C/c2nc3ccccc3[nH]2)c(Cl)c1 returned PPC-1+TRAIL kill 94*, Platelet DG rel 60*, STAT3 inh 87*, STAT1 inh 68* and PPC-1 tox 95*.
Screening COc1ccccc1S(=O)(=O)N(C)C[C@@H]1OCc2cnnn2CCCC(=O)N([C@H](C)CO)C[C@@H]1C returned TAG inh 3.
For Nc1nc(CSCc2ccccc2)nc(N2CCOCC2)n1 the results were PPC-1+TRAIL kill -1, Platelet DG rel 1, STAT3 inh -17, STAT1 inh -22, TAG inh -11, Lipid droplet 5 and PPC-1 tox 4.
Cc1cccc(NC(=O)c2cnc3ccccn3c2=O)c1 was read as PPC-1+TRAIL kill 60*, STAT3 inh 32, STAT1 inh -21, TAG inh 8, Lipid droplet -12 and PPC-1 tox 59*.
COC(=O)Cc1ccc(NC(=S)N2CCCC(C)C2)cc1 (stereo unspecified) was read as PPC-1+TRAIL kill 68*, Platelet DG rel 0, STAT3 inh 3, STAT1 inh -5, TAG inh 6, Lipid droplet 1 and PPC-1 tox 70*.
For Cc1nnsc1C(=O)N/N=C/c1c(F)cccc1Cl the results were PPC-1+TRAIL kill -14, Platelet DG rel 1, STAT3 inh 17, STAT1 inh -5, TAG inh -19 and Lipid droplet -1.
Screening CC(=O)Nc1ccc(-c2ccnc3c2CC(C)(C(=O)NCc2cccc(Cl)c2)O3)cc1 (stereo unspecified) returned TAG inh 22.
Screening COC(=O)C1CC2=C(CCC2=O)N(c2ccccc2)C1=O (stereo unspecified) returned TAG inh -1.
CCN(CC)CCN1CNC(=S)NC1 was read as TAG inh -6.
C/C(=N\Nc1nc2ccccc2[nH]1)c1ccc(N2CCOCC2)cc1 was read as PPC-1+TRAIL kill 71*, Platelet DG rel -15, STAT3 inh 21, STAT1 inh 15, TAG inh 2, Lipid droplet 8 and PPC-1 tox 71*.
O=c1c2c(nc3cc(-c4ccc(F)cc4)[nH]n13)CCC2 was read as PPC-1+TRAIL kill 34, Platelet DG rel -9, STAT3 inh -6 and STAT1 inh -60.
`CC1(C2CC2)NC(=O)N(CC(=O)Nc2ccc(OC(F)F)cc2)C1=O` (stereo unspecified) gave TAG inh 4.
NC(=O)c1ccccc1N/C=C/C(=O)c1cccs1 was read as PPC-1+TRAIL kill 30, Platelet DG rel 41, STAT3 inh 32, STAT1 inh -42 and Lipid droplet 8.
`COC(=O)C1C(=O)c2c([nH]c(C(=O)OC3CCCCC3)c2C)CC1C` (stereo unspecified) gave PPC-1+TRAIL kill 38, Platelet DG rel 1, STAT3 inh -5, STAT1 inh -26 and Lipid droplet 2.
`CN(C)c1ccc(-c2ccnc3c2CC(C)(C(=O)NCC2CCOCC2)O3)cc1` (stereo unspecified) gave TAG inh 0.
C[C@@H]1CN([C@@H](C)CO)S(=O)(=O)c2ccc(Br)cc2O[C@@H]1CN(C)C(=O)NC1CCCCC1 was read as TAG inh -7.
Screening Nc1nc(SCc2cccnc2)c2ncn(C3OC(CO)C(O)C3O)c2n1 (stereo unspecified) returned TAG inh -6.
For CC(=O)Cc1cc(O)c2ccccc2c1OC(=O)c1ccccc1 the results were PPC-1+TRAIL kill 12, Platelet DG rel 1, STAT3 inh -4, STAT1 inh -1, TAG inh 5, Lipid droplet 35 and PPC-1 tox 11.
`O=C(Nc1cccc(-c2csc(Nc3cccc(C(F)(F)F)c3)n2)c1)c1ccccc1` gave PPC-1+TRAIL kill 15, Platelet DG rel -10, TAG inh 38 and Lipid droplet -60.
Screening CS(=O)(=O)N(CC(=O)Nc1ccc2c(c1)OCCO2)Cc1ccc(Cl)cc1 returned PPC-1+TRAIL kill -5, STAT3 inh 0, STAT1 inh 5, TAG inh 14 and Lipid droplet 0.
Screening CCCCCCCCCCCCCCCC[N+](C)(C)CC returned Platelet DG rel 0 and TAG inh 9.
Screening O=C(Nc1nc2cc3c(cc2s1)OCO3)c1cccc(N2C(=O)CCC2=O)c1 returned PPC-1+TRAIL kill 49, Platelet DG rel -1, TAG inh 10, Lipid droplet -2 and PPC-1 tox 58*.
For Cc1cc2nc(-c3ccc(SCC(=O)N4CCN(C(=O)c5ccco5)CC4)nc3)[nH]c2cc1C the results were PPC-1+TRAIL kill 65*, Platelet DG rel 12, STAT3 inh 14, STAT1 inh -7, Lipid droplet -1 and PPC-1 tox 63*.
CC1(C(=O)NS(=O)(=O)c2ccc(C#N)cc2)CCN1C(=O)C1CCCCC1 (stereo unspecified) was read as TAG inh -4.
`COc1ccc(S(=O)(=O)Nc2ccc3c(c2)C(=O)N([C@H](C)CO)C[C@H](C)[C@@H](CN(C)Cc2ccncc2)OCCCC[C@@H](C)O3)cc1` gave TAG inh 2.
For CCN(CC)S(=O)(=O)c1ccc(NC(=O)c2ccccc2N(C)S(C)(=O)=O)cc1 the results were PPC-1+TRAIL kill 5, Platelet DG rel -4, STAT3 inh 5, STAT1 inh 1 and Lipid droplet 2.
For Nc1cc2c(cc1Br)-c1c(C(=O)O)cccc1C2O (stereo unspecified) the results were TAG inh 10.
CC1(C(=O)NCc2cccnc2)Cc2c(-c3cccc(C(F)(F)F)c3)ccnc2O1 (stereo unspecified) was read as TAG inh 20.
